Test results as given in ChEMBL document CHEMBL6134796, “Development and Evaluation of Indole-Based Phospholipase D Inhibitors for Lung Cancer Immunotherapy” (J Med Chem, 2025).
Calls of active or inactive are those of the source. The calls are words filed in the database; no cut-off is given here.

Target: T1, Phospholipase D1 (Homo sapiens) (UniProt Q13393)
T1 sequence (whole entry): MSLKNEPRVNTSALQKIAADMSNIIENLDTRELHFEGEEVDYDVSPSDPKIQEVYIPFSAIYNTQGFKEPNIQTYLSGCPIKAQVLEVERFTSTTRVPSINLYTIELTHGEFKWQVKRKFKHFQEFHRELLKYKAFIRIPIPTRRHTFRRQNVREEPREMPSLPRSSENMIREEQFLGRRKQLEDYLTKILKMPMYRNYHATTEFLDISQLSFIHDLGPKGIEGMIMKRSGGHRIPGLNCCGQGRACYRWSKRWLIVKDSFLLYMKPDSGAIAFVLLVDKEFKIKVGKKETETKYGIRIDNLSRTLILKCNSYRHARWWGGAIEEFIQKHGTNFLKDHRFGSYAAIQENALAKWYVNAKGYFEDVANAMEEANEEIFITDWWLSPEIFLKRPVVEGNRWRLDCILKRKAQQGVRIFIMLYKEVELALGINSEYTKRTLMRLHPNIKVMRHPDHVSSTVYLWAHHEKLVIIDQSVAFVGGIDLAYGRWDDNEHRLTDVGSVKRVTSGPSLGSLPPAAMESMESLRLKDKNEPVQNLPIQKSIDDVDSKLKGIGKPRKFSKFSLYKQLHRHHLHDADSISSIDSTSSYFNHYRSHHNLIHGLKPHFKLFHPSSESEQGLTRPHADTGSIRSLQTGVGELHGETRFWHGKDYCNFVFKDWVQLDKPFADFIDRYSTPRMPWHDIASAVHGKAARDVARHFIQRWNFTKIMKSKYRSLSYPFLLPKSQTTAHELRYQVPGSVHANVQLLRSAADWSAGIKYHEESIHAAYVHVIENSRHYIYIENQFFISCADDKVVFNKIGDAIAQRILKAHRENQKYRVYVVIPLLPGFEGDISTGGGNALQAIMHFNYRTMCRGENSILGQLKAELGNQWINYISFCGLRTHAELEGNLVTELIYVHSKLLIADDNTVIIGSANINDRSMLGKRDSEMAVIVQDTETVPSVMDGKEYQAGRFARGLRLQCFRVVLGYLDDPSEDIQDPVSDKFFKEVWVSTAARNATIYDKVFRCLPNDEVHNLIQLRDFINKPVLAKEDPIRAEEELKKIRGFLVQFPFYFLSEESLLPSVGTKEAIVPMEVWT
Experiment: Binding affinity to PLD1 in human A549 cells assessed as protection against pronase E-mediated proteolysis at 2 to 20 uM incubated for 1 hr by DARTS assay
Format: cell-based
Details: dose 2-20 µM
Summary of the method: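 A549 lysates made in buffer with protease and phosphatase inhibitors. Lysates were incubated with compound for 1 h at room temperature, then digested with Pronase for 10 min at RT. Digestion was quenched in SDS loading buffer by boiling 5 min. PLD1 and β-tubulin were detected by immunoblot.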

## O=C(CCc1c[nH]c2ccccc12)Nc1cc(C(F)(F)F)cc(C(F)(F)F)c1
  Activity: Active
